According to ChEMBL document CHEMBL4325910, “Design and synthesis of rosiglitazone-ferulic acid-nitric oxide donor trihybrids for improving glucose tolerance” (Eur J Med Chem, 2019):
The source made the active and inactive calls. The rule behind the calls is not given here.

Key:
L02 = experiment: Inhibition of cellular glucose output in dexamethasone-induced insulin resistant human L02 cells assessed as insulin-stimulated glucose uptake at 10 uM preincubated for 24 hrs followed by insulin stimulation measured after 24 hrs by glucose oxidase method (reference value: 4.5 +/- 0.7%); assay type: functional; set-up: scale not given: the % may be the effect or the level left
3T3-L1 = experiment: Induction of insulin-stimulated 2-NBDG uptake in TNF-alpha-induced insulin resistant mouse 3T3L1 cells at 10 uM preincubated for 48 hrs followed by 2-NBDG addition measured after 30 mins in presence of insulin by fluorescence assay; assay type: functional, cell-based
Method in brief: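 Day-8 differentiated 3T3-L1 adipocytes received TNF-α (4 ng/mL) daily for 4 days. They were pretreated in triplicate for 48 h (C-PTIO 20 μM where indicated), then given 100 μM 2-NBDG at 37 °C for 30 min in the dark, with or without insulin. After KRP washes, fluorescence was read at Ex/Em 485/515 nm. Three experiments, mean ± SD.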

Aquaporin-2 [1] = target: T1, Aquaporin-2 (Homo sapiens, UniProt P41181); experiment: Induction of membrane translocation of biotinylated human AQP2 expressed in rat IMCD cells at 100 uM after 30 mins by Western blot analysis; assay type: cell-based; settings: 0.5 h
T1 sequence (P41181 whole entry): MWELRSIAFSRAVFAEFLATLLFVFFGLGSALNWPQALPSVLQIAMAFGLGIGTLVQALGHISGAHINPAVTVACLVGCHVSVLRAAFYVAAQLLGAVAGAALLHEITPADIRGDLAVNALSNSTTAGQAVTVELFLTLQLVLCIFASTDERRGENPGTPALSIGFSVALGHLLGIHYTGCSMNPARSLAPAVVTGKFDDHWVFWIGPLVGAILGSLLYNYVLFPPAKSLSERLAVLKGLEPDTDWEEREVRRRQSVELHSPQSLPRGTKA
Method in brief: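 Human AQP2-transfected primary rat IMCD cells were treated for 30 min. Surface proteins were biotinylated with sulfo-NHS-LC-biotin (3 mg/mL, 60 min, 4 °C), then cells lysed in 1% NP-40 and pulled down overnight on streptavidin beads. Biotinylated and total AQP2 (30 μg/lane) were blotted with anti-AQP2 and quantified by densitometry as the biotinylated/total ratio. Three experiments, mean ± SD.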

Aquaporin-2 [2] = target: T1, Aquaporin-2; experiment: Induction of membrane translocation of biotinylated human AQP2 expressed in rat IMCD cells at 100 uM after 30 mins by FITC-staining based confocal fluorescence microscopic analysis; assay type: cell-based; settings: 0.5 h
Method in brief: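 Primary SD rat IMCD cells, day 5, were transfected with a human AQP2 plasmid (5 h, serum-free) and cultured 48 h. They were treated for 30 min, with 0.1% DMSO as vehicle and forskolin 100 μM as reference. Cells were fixed in paraformaldehyde, permeabilized with Triton X-100 and quenched with H2O2/methanol. They were stained with FITC-anti-AQP2 and imaged by confocal microscopy.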

Compound | Activity (L02) [%] | Activity (3T3-L1) | also measured
COc1cc(/C=C/C(=O)OCCCCCCO[N+](=O)[O-])ccc1OC(=O)CCC(=O)OCN1C(=O)SC(Cc2ccc(OCCN(C)c3ccccn3)cc2)C1=O (centres undefined) | 6.8 |  | 
COc1cc(/C=C/C(=O)OCCCCCO[N+](=O)[O-])ccc1OC(=O)OCN1C(=O)SC(Cc2ccc(OCCN(C)c3ccccn3)cc2)C1=O (centres undefined) | 7.1 |  | 
COc1cc(/C=C/C(=O)OCN2C(=O)SC(Cc3ccc(OCCN(C)c4ccccn4)cc3)C2=O)ccc1OCCCCO[N+](=O)[O-] (centres undefined) | 11.1 | inactive | 
COC(=O)/C=C/c1ccc(OC(=O)OCN2C(=O)SC(Cc3ccc(OCCN(C)c4ccccn4)cc3)C2=O)c(OC)c1 (centres undefined) |  | Active | 
COC(=O)/C=C/c1ccc(O)c(OC)c1 |  | Active | 
COc1cc(/C=C/C(=O)OCN2C(=O)SC(Cc3ccc(OCCN(C)c4ccccn4)cc3)C2=O)ccc1OCCCCCO[N+](=O)[O-] (centres undefined) | 7.1 |  | 
C=C[C@@]1(C)CC(=O)[C@]2(O)[C@@]3(C)[C@@H](O)CCC(C)(C)[C@@H]3[C@H](O)[C@H](OC(C)=O)[C@@]2(C)O1 [COLFORSIN] |  |  | Activity (Aquaporin-2 [1]): Active; Activity (Aquaporin-2 [2]): Active
COc1cc(/C=C/C(=O)OCCCCCCO[N+](=O)[O-])ccc1OC(=O)OCN1C(=O)SC(Cc2ccc(OCCN(C)c3ccccn3)cc2)C1=O (centres undefined) | 8 |  | 
COc1cc(/C=C/C(=O)OCCCO[N+](=O)[O-])ccc1OC(=O)OCN1C(=O)SC(Cc2ccc(OCCN(C)c3ccccn3)cc2)C1=O (centres undefined) | 9.6 |  | 
COc1cc(/C=C/C(=O)OCCCCO[N+](=O)[O-])ccc1OC(=O)OCN1C(=O)SC(Cc2ccc(OCCN(C)c3ccccn3)cc2)C1=O (centres undefined) | 12.2 | Active | 
COc1cc(/C=C/C(=O)OCCCCO[N+](=O)[O-])ccc1OC(=O)CCC(=O)OCN1C(=O)SC(Cc2ccc(OCCN(C)c3ccccn3)cc2)C1=O (centres undefined) | 7.8 |  | 
COc1cc(/C=C/C(=O)OCCCCCO[N+](=O)[O-])ccc1OC(=O)CCC(=O)OCN1C(=O)SC(Cc2ccc(OCCN(C)c3ccccn3)cc2)C1=O (centres undefined) | 10.1 |  | 
COc1cc(/C=C/C(=O)OCCCO[N+](=O)[O-])ccc1OC(=O)CCC(=O)OCN1C(=O)SC(Cc2ccc(OCCN(C)c3ccccn3)cc2)C1=O (centres undefined) | 10 |  | 
COc1cc(/C=C/C(=O)OCN2C(=O)SC(Cc3ccc(OCCN(C)c4ccccn4)cc3)C2=O)ccc1OCCCO[N+](=O)[O-] (centres undefined) | 11.5 | inactive | 
COc1cc(/C=C/C(=O)OCN2C(=O)SC(Cc3ccc(OCCN(C)c4ccccn4)cc3)C2=O)ccc1OCCCCCCO[N+](=O)[O-] (centres undefined) | 8.5 |  | 
